High-throughput results from PubChem BioAssay.
LEDGF integ inh = blocks HIV-1 LEDGF/p75-dependent DNA integration; TR-FRET IN-LEDGF/p75 DNA integration, Eu/Cy5; inhibition, % at 3.7 µM; 370,000 compounds, 0.64% hits;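 active = inhibition above the screen-wide mean plus 3 SD, cut at about 13% in these data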;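 note: signal is the Cy5 over europium emission ratio at 671 and 618 nm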
PRMT1 FP inh = blocks human protein arginine methyltransferase 1. inhibition, % at 2.79 µM. recombinant PRMT1, activity-based probe fluorescence polarization. 370,000 compounds, 1.3% hits. AID 652257;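 active = inhibition above about 21% made by adding two undisclosed values, limit read from the data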
HTRA1 inhibitor = inhibitors of human serine peptidase HTRA1; Q92743; recombinant HTRA1, FP-rhodamine activity-based probe, fluorescence polarization; inhibition, % at 5.96 µM; 340,000 compounds, 0.5% hits; in the data active = inhibition above about 36%
DAGLB inhibitor = blocks human DAGLB lipase activity. Q8NCG7. 340,000 compounds, 0.059% hits. inhibition, % at 5.17 µM. HEK293T DAGLB membrane lysate, EnzChek fluorogenic substrate. AID 504411; in the data active = inhibition above about 34%
Target sequence (Q8NCG7 whole entry, looked up): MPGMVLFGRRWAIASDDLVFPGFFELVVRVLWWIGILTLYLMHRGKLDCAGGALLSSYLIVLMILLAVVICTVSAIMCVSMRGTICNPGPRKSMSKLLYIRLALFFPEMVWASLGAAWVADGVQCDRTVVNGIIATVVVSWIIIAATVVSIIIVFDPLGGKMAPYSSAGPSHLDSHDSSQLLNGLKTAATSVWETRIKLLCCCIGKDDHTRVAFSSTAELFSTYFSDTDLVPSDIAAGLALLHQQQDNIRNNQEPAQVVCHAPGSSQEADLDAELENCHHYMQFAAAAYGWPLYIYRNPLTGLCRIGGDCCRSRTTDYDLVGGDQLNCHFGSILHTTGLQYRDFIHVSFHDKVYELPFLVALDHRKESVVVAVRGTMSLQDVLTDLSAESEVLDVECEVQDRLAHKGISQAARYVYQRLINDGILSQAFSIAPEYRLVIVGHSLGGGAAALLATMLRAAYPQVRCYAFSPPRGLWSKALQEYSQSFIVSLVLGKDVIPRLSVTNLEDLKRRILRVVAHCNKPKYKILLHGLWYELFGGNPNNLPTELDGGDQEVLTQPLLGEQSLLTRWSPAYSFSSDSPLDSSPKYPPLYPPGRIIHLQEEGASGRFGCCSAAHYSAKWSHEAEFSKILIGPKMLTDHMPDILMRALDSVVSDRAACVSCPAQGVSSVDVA
rCAG binder = r(CAG) repeat RNA binding; TO-PRO-1 dye displacement fluorescence; 370,000 compounds, 1.3% hits; inhibition, % at 3 µM;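 active = inhibition above the plate cutoff, the mean of all test compounds on that plate plus 3 SD, cut at about 35% in these data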;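 note: higher means more dye released from RNA so lower well fluorescence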
ABHD4 inh = ABHD4 (mouse) inhibition, primary FP screen | Q8VD66 | purified mABHD4, FP-Rh probe fluorescence polarization | inhibition, % at 8.92 µM | 370,000 compounds, 0.54% hits;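 active = inhibition exceeding the mean over every tested compound plus 3 SD, cut at about 30% in these data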
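system = mouse ABHD4 enzyme, wild type | medium = HEPES pH 7.0, NaCl, Pluronic buffer | also added = FP-Rh probe | incubation = Enzyme–compound pre-incubation 45 min, then probe 60 min, both 25 °C | technique = fluorescence polarization, excitation 525 nm, emission 598 nm, BODIPY TMR filters | controls = S159A mutant high control, sample median low control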
PRMT1 inh conf = PRMT1 (human) inhibition, FP confirmation; shares compounds with PRMT1 FP inh; recombinant His-PRMT1, activity-based probe fluorescence polarization; inhibition, % at 2.79 µM; 3,300 compounds, 42% hits;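 active = mean inhibition across replicates above the hit cutoff derived for the earlier primary screen, cut at about 22% in these data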
mABHD4 conf = confirmation of mouse ABHD4 inhibitors; shares compounds with ABHD4 inh; AID 720658; 1,800 compounds, 55% hits; purified mABHD4, FP-Rh probe fluorescence polarization; inhibition, % at 8.92 µM;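 active = mean inhibition across replicates above the hit cutoff set in the primary screen, cut at about 30% in these data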
IN multimer act = HIV-1 integrase multimerization activation, counter-screen | shares compounds with LEDGF integ inh | TR-FRET HIV-1 integrase multimerization, biochemical | activation, % at 7.7 µM | 2,000 compounds, 17% hits; in the data active = activation above about 8.9%
TRFRET interf = TR-FRET optical interference, LEDGF/p75 integration counter-screen | shares compounds with LEDGF integ inh | TR-FRET optical interference counterscreen, HIV-1 IN multimerization | AID 1053135 | inhibition, % at 7.7 µM | 2,000 tested, under 10 active;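 active = inhibition above the mean over all tested compounds plus 3 SD, which no compound reached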
LEDGF integ conf = confirmation of HIV-1 LEDGF/p75-dependent integration inhibitors | shares compounds with LEDGF integ inh | TR-FRET LEDGF/p75-dependent HIV-1 integration, biochemical | inhibition, % at 3.7 µM | 2,000 compounds, 36% hits | AID 1053136; in the data active = inhibition above about 14%
Each line names hits and unclear results; the compound was inactive in the other large screens (follow-up assays come after a bar, where shown). Compounds with a hit are over-represented: about 3.2% of the library has one in this group of screens.

Cc1ccc(/C=C2/C(=O)c3ccc(C(=O)O)cc3C2=O)o1	LEDGF integ inh 69.2, PRMT1 FP inh 40.6, ABHD4 inh 34.3 | PRMT1 inh conf 39.4 | mABHD4 conf inactive | IN multimer act 24.5 | TRFRET interf inactive | LEDGF integ conf 57.6
CC(=O)NS(=O)(=O)c1ccc(NC(=O)/C=C/c2ccco2)cc1	LEDGF integ inh 29.6, PRMT1 FP inh 37.2 | PRMT1 inh conf 24.1 | IN multimer act inactive | TRFRET interf inactive | LEDGF integ conf 25.9
Cc1cc2nc(-c3ccco3)c(Cc3cccc(Cl)c3)n2c(C)c1Br	none (no result: HTRA1 inhibitor, DAGLB inhibitor)
CCCCn1c(N)c(N(CCOC)C(=O)C2CCN(C(=O)c3ccc(F)cc3)CC2)c(=O)[nH]c1=O	ABHD4 inh 31 | mABHD4 conf inactive
S=C(NCc1ccco1)NCc1ccco1	LEDGF integ inh 34.0, PRMT1 FP inh 26.7 | PRMT1 inh conf inactive | IN multimer act inactive | TRFRET interf inactive | LEDGF integ conf inactive
COC(=O)c1ccc2nc(C3CCCCC3)c(Cc3ccccc3C(F)(F)F)n2c1	none (no result: HTRA1 inhibitor, DAGLB inhibitor)
O=C(O)c1ccc(N/N=C/c2c[nH]c3ccccc23)cc1	none
C=CC(C)(C)c1c2occc2c(O)c2ccc(=O)oc12	none
CCSc1nsc(NC(=O)Nc2ccccc2F)n1	none
CC(C)N(Cc1nc2ccccc2c(=O)[nH]1)C(=O)c1ccc(NC(=O)CSc2nnnn2C)cc1	none
COc1ccc(N(C)C(=O)Nc2ccc3c(c2)nnn3C)cc1	none
CCNc1ccccc1CP(=O)(c1ccccc1)c1ccccc1O (configuration not stated)	PRMT1 FP inh 75, ABHD4 inh 77 (no result: HTRA1 inhibitor, DAGLB inhibitor) | mABHD4 conf 46
COc1cccc(-c2nc(-c3ccccc3)[nH]c(=O)c2C#N)c1	none
COc1cccc(/C(O)=C2\C(=O)C(=O)N(c3ccccn3)C2c2cccc(OC)c2OC)c1 (configuration not stated)	none
COc1ccccc1CN1[C@@H](CC(=O)O)c2ccccc2S1(=O)=O	none
Cc1c(N2C(=O)/C(=C/c3ccccc3)SC2=S)c(=O)n(-c2ccccc2)n1C	none
CCc1cc(=O)oc2cc(C)cc(OCC(=O)NC(Cc3c[nH]c4ccc(O)cc34)C(=O)O)c12 (configuration not stated)	none
CC(=O)c1cccc(NC(=O)C2C3CCC(C3)C2C(=O)O)c1 (configuration not stated)	none
CC[C@@H](C)[C@@H]1CN([C@@H](CN2CCC[C@H]2CN2C(N)=NC[C@H]2CC(C)C)C(C)C)C(=N)N1CCc1ccc(Cl)c(Cl)c1	ABHD4 inh 35 | mABHD4 conf 46
CCC(=O)Oc1ccc2c(c1)O/C(=C\c1ccco1)C2=O	LEDGF integ inh 25.4, PRMT1 FP inh 63.4 (no result: HTRA1 inhibitor, DAGLB inhibitor) | PRMT1 inh conf inactive | IN multimer act inactive | TRFRET interf inactive | LEDGF integ conf inactive
Cc1cc(S(=O)(=O)N2CCOCC2)ccc1OCC(=O)NCC1CCCO1 (configuration not stated)	none
CCCCNc1c(-c2ccc(SC(C)CC)c(OC)c2)nc2ccc(C)cn12 (configuration not stated)	ABHD4 inh 36 | mABHD4 conf 47
Cc1ccc(C(=O)Nc2nc3ccccc3[nH]2)cc1	ABHD4 inh 30 | mABHD4 conf inactive
Cc1nn(C)c(-c2n[nH]c(=S)n2Cc2ccco2)c1Cl	LEDGF integ inh 19.5, PRMT1 FP inh 28.3 | PRMT1 inh conf inactive | IN multimer act inactive | TRFRET interf inactive | LEDGF integ conf inactive
COc1ccc(C(N)c2csc(Nc3ccc(C(F)(F)F)cn3)n2)cc1 (configuration not stated)	ABHD4 inh 34 (no result: HTRA1 inhibitor, DAGLB inhibitor) | mABHD4 conf inactive
CCN(CC)S(=O)(=O)c1ccc(NC(=O)c2ccc(NS(C)(=O)=O)cc2)cc1	none
CCOC(=S)N/C(=N\S(C)(=O)=O)c1ccccc1	none
C[C@@H]1CN([C@@H](C)CO)C(=O)c2cc(C#CC(C)(C)O)cnc2O[C@@H]1CN(C)C(=O)c1ccccc1F	none
O=C1C(=Cc2cccc(O)c2O)SC(=S)N1CCCN1CCOCC1	LEDGF integ inh 24, PRMT1 FP inh 82 | PRMT1 inh conf 83 | IN multimer act 18 | TRFRET interf inactive | LEDGF integ conf inactive
Cc1cc(C)nc(OC(C(=O)O)C(OCCC(C)C)(c2ccccc2)c2ccccc2)n1 (configuration not stated)	ABHD4 inh 35 | mABHD4 conf 47
OCCN(CCO)c1cc2c3ccccc3ccc2c2ccccc12	ABHD4 inh 30 | mABHD4 conf inactive
CCN(c1ccccc1)S(=O)(=O)c1cc(C(=O)OC2CCOC2=O)ccc1C (configuration not stated)	ABHD4 inh 31 | mABHD4 conf inactive
O=C1CSC(=S)N1c1ccc(F)c(Cl)c1	none
O=C(NNC(=O)c1ccc(Cl)c([N+](=O)[O-])c1)c1ccncc1	none
Nc1ccc2c(c1)C/C(=C/c1ccco1)C2=O	LEDGF integ inh 49.2, PRMT1 FP inh 39.3 | PRMT1 inh conf 33.2 | IN multimer act 18.9 | TRFRET interf inactive | LEDGF integ conf 24.7
CCn1c(C)nc2cc(C(=O)NNC(=S)Nc3ccccc3Cl)ccc21	none
Cc1occc1C(=O)Nc1nnc(C(F)(F)F)s1	none
Cc1ccc(C(NC(=O)C2CCN(Cc3ccc(Cl)c(Cl)c3)CC2)c2ccccn2)cc1 (configuration not stated)	none (no result: HTRA1 inhibitor, DAGLB inhibitor)
COc1cc2c3c(c1)/C(=C1/SC(NC(C)=O)=NC1=O)C(=O)N3C(C)(C)C=C2C	ABHD4 inh 38 | mABHD4 conf inactive
CCC[C@@H](CN1CCC[C@H]1CN1C(N)=NC[C@H]1CC(C)C)N1C[C@@H](Cc2ccccc2)N(CCc2ccc(Cl)c(Cl)c2)C1=N	ABHD4 inh 30 | mABHD4 conf 36
CC1CCN(c2ccc(C(=O)O)cc2NS(=O)(=O)c2ccc(Cl)s2)CC1	ABHD4 inh 38 (no result: HTRA1 inhibitor, DAGLB inhibitor) | mABHD4 conf 44
O=C(NNC(=O)c1cc(O)c(O)c(O)c1)NC1CCCCC1	ABHD4 inh 31 | mABHD4 conf inactive
CC(Oc1ccccc1)C(=O)N=Nc1c(O)[nH]c2ccc(Br)cc12 (configuration not stated)	none
O=C(Nc1ncccc1O)c1c(O)c2ccccc2[nH]c1=O	ABHD4 inh 39 | mABHD4 conf inactive
COc1ccc(C#Cc2ccc3c(c2)O[C@H](CN(C)C(C)=O)[C@H](C)CN([C@@H](C)CO)S3(=O)=O)cc1	none
O=C(Nc1ccc(F)cc1)NC1CCN(Cc2nnnn2Cc2ccco2)CC1	LEDGF integ inh 13.9, PRMT1 FP inh 28.7 | PRMT1 inh conf inactive | IN multimer act inactive | TRFRET interf inactive | LEDGF integ conf inactive
Cc1cccc(Cc2c(C)nc3c(C(=O)N4CCN(Cc5ccc6c(c5)OCO6)CC4)cnn3c2C)c1	ABHD4 inh 36 | mABHD4 conf 38
Cc1cccc(NC(=O)n2ccc3ccc(-c4ccc5cc[nH]c5c4)cc32)c1	none (no result: HTRA1 inhibitor, DAGLB inhibitor)
